Laboratory results reported in ChEMBL document CHEMBL2380209, “Synthesis and pharmacological characterization of 4-substituted-2-aminobicyclo[3.1.0]hexane-2,6-dicarboxylates: identification of new potent and selective metabotropic glutamate 2/3 receptor agonists” (J Med Chem, 2013).
Blank lines part the entries; values can stand above or below the molecule they belong to.

What was measured:
[1] = molecular target: T1, Metabotropic glutamate receptor 3 (Homo sapiens, UniProt Q14832); assay: Agonist activity at human mGlu3 receptor expressed in golden Syrian hamster AV12 cells coexpressing EAAT1 after 20 mins by HTRF assay; type: cell-based
T1 sequence (Q14832 whole entry): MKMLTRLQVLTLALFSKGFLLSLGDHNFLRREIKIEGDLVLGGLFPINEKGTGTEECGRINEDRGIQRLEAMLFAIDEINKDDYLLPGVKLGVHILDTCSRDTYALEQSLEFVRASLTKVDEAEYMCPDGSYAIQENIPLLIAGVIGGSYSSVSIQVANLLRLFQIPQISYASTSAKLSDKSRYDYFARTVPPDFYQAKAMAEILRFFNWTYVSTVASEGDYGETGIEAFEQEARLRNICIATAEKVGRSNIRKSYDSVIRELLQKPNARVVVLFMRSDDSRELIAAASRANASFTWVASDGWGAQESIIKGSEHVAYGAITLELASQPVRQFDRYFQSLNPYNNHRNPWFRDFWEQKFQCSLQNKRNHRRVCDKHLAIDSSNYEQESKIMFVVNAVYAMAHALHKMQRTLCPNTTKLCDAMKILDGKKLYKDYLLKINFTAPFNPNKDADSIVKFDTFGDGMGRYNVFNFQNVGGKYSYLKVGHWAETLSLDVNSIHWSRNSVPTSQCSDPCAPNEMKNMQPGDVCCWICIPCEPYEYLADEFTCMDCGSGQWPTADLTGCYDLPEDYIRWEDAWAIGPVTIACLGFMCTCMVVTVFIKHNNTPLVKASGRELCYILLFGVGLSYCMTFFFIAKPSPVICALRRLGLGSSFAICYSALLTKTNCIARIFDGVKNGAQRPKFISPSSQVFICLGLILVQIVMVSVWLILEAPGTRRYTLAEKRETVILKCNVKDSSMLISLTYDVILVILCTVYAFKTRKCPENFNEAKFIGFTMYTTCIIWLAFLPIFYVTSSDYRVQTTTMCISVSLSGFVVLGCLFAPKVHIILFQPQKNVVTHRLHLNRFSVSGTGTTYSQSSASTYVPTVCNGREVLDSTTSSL

[2] = molecular target: Metabotropic glutamate receptor 8 (Homo sapiens, UniProt O00222); assay: Agonist activity at human mGlu8 receptor expressed in golden Syrian hamster AV12 cells coexpressing EAAT1 after 20 mins by FLIPR assay; type: cell-based
Metabotropic glutamate receptor 8, sequence (O00222 whole entry): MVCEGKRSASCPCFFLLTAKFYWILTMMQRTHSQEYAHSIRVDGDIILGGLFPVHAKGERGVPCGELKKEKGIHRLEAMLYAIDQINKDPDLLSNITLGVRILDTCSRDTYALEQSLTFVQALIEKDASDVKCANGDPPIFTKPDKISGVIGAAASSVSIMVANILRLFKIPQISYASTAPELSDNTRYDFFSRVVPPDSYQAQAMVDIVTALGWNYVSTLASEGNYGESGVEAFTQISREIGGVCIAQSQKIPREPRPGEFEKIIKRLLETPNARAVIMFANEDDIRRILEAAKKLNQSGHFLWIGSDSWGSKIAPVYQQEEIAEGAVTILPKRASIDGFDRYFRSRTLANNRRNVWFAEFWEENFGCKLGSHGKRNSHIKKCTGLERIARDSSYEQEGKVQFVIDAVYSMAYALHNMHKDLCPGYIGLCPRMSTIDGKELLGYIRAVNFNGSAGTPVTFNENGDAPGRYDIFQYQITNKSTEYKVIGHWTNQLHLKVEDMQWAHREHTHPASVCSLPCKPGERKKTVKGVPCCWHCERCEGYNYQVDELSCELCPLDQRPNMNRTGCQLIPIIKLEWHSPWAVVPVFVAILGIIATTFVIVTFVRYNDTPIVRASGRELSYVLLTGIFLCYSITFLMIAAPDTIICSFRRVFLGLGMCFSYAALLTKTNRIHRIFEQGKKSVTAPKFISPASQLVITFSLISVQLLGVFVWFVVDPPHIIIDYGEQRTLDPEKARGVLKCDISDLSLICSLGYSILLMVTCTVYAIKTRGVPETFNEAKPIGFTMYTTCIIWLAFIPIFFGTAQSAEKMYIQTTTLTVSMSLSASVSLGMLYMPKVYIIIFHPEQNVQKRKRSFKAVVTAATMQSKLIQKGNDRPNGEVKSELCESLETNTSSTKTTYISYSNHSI

[3] = molecular target: T2, Metabotropic glutamate receptor 6 (Homo sapiens, UniProt O15303); assay: Agonist activity at human mGlu6 receptor expressed in golden Syrian hamster AV12 cells coexpressing EAAT1 after 20 mins by FLIPR assay; type: cell-based
T2 sequence (O15303 whole entry): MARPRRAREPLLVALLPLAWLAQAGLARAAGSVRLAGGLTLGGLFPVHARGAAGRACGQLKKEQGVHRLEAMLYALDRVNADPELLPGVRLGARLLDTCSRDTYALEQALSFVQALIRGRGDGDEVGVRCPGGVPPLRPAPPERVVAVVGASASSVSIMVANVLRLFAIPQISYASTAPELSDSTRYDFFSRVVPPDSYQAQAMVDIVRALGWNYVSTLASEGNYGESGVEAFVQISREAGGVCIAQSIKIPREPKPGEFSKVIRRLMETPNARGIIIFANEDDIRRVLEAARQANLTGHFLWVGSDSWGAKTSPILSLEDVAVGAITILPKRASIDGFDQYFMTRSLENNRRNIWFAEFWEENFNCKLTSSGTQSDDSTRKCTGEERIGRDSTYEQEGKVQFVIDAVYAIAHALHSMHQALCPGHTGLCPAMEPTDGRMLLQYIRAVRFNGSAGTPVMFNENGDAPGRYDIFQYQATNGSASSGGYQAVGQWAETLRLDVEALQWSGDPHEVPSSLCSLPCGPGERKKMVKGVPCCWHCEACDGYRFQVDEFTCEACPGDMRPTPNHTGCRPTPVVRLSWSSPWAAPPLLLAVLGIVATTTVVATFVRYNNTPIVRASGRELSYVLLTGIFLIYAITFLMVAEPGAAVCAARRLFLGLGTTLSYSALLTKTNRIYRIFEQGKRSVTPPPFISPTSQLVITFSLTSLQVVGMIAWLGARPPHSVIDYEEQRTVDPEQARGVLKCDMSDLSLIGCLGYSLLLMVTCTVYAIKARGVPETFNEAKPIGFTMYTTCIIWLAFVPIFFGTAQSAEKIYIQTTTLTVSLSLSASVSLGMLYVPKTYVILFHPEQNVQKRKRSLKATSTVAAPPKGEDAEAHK

[4] = molecular target: T3, Metabotropic glutamate receptor 2 (Homo sapiens, UniProt Q14416); assay: Agonist activity at human mGlu2 receptor expressed in golden Syrian hamster AV12 cells coexpressing EAAT1 after 20 mins by HTRF assay; type: cell-based
T3 sequence (Q14416 whole entry): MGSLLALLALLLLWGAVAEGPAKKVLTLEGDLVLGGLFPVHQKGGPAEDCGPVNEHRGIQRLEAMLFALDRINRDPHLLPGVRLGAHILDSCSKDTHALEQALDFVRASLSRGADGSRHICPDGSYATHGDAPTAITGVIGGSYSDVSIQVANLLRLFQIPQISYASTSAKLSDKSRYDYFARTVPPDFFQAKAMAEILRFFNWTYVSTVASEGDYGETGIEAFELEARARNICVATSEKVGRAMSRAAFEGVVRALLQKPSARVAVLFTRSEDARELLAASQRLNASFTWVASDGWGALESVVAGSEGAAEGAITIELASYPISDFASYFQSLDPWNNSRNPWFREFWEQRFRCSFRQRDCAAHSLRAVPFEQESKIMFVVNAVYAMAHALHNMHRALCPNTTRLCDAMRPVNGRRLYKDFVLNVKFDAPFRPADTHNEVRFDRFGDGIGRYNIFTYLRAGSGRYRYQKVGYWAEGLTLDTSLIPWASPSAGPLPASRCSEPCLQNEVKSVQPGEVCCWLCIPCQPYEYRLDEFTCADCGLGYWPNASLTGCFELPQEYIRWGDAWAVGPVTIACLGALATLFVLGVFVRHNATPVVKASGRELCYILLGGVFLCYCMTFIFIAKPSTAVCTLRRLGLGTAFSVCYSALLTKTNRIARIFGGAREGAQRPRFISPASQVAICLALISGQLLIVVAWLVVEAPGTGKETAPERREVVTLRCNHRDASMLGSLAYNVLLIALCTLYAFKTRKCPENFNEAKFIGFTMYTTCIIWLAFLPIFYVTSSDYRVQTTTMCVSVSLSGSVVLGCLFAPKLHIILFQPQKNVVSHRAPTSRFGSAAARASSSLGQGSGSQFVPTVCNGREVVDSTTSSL

[5] = molecular target: T2, Metabotropic glutamate receptor 6; assay: Antagonist activity at human mGlu6 receptor expressed in golden Syrian hamster AV12 cells coexpressing EAAT1 assessed as inhibition of forskolin-stimulated cAMP production after 20 mins by FLIPR assay relative to control; type: functional, cell-based
[6] = molecular target: T2, Metabotropic glutamate receptor 6; assay: Agonist activity at human mGlu6 receptor expressed in golden Syrian hamster AV12 cells coexpressing EAAT1 assessed as inhibition of forskolin-stimulated cAMP production after 20 mins by FLIPR assay
[7] = molecular target: T3, Metabotropic glutamate receptor 2; assay: Antagonist activity at human mGlu2 receptor expressed in golden Syrian hamster AV12 cells coexpressing EAAT1 assessed as inhibition of forskolin-stimulated cAMP production after 20 mins by HTRF assay; type: functional, cell-based
[8] = molecular target: T1, Metabotropic glutamate receptor 3; assay: Antagonist activity at human mGlu3 receptor expressed in golden Syrian hamster AV12 cells coexpressing EAAT1 assessed as inhibition of forskolin-stimulated cAMP production after 20 mins by HTRF assay; type: functional, cell-based
[9] = Volume of distribution at steady state in Sprague-Dawley rat at 3 mg/kg, iv up to 24 hrs by LC/MS/MS analysis; type: ADME, organism-based; parameters: dose 3 mg/kg, route intravenous; settings: in vivo, read-out: Vdss
Summary of the method: (§1)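 Fasted male Sprague Dawley rats (~250 g) were dosed with an aqueous solution adjusted to pH 7-7.5 with NaOH, by oral gavage (1, 3, 10 mg/kg) or intravenously (3 mg/kg). Serial jugular-catheter blood samples (11-12 per rat) went into EDTA tubes over 24 h. Plasma was extracted by SPE with an analog internal standard and run on an anion-exchange HPLC column, SRM m/z 204.1 > 77.1. Parameters came from noncompartmental analysis and are reported as means.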

[10] = Half life in Sprague-Dawley rat at 3 mg/kg, iv by LC/MS/MS analysis; type: ADME, organism-based; parameters: dose 3 mg/kg, route intravenous; settings: in vivo; summary of the method: as §1
Rattus norvegicus [11] = assay: Antipsychotic activity in po dosed Sprague-Dawley rat assessed as decrease in PCP-elicited ambulations administered 2 hrs prior to test measured for 60 mins; type: functional
[12] = Tmax in Sprague-Dawley rat at 3 mg/kg, iv by LC/MS/MS analysis; type: ADME, organism-based; parameters: dose 3 mg/kg, route intravenous; settings: in vivo; summary of the method: as §1
[13] = AUC (0 to 24 hrs) in Sprague-Dawley rat at 3 mg/kg, iv by LC/MS/MS analysis; type: ADME, organism-based; parameters: time < 24 hr, dose 3 mg/kg, route intravenous; settings: plasma; summary of the method: as §1
[14] = Initial plasma concentration in Sprague-Dawley rat at 3 mg/kg, iv by LC/MS/MS analysis; type: ADME, organism-based; parameters: dose 3 mg/kg, route intravenous; summary of the method: as §1
[15] = Tmax in Sprague-Dawley rat at 3 mg/kg, po by LC/MS/MS analysis; type: ADME, organism-based; parameters: dose 3 mg/kg, route oral; settings: in vivo; summary of the method: as §1
Rattus norvegicus [16] = assay: Neurotoxicity in Sprague-Dawley rat assessed as impairment of motor coordination at 3 to 10 mg/kg, po administered 2 hrs prior to test by rotarod test; type: toxicity, organism-based; parameters: dose 3-10 mg/kg, route oral; settings: in vivo
Summary of the method: (§2)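 Rats were trained to stay on a 4 rpm rotorod for 1 min, with up to four attempts, and were retested 30-60 min later; failures were excluded. Trained rats (8/group) received oral aqueous solution (3, 10 or 30 mg/kg) or vehicle and were retested 120 min later, scored as seconds on the rotorod. One-way ANOVA with Dunnett's test was run against vehicle.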

[17] = Clearance in Sprague-Dawley rat at 3 mg/kg, iv up to 24 hrs by LC/MS/MS analysis; type: ADME, organism-based; parameters: dose 3 mg/kg, route intravenous; settings: in vivo; summary of the method: as §1
[18] = Half life in Sprague-Dawley rat at 3 mg/kg, po by LC/MS/MS analysis; type: ADME, organism-based; parameters: dose 3 mg/kg, route oral; settings: in vivo; summary of the method: as §1
[19] = AUC (0 to 24 hrs) in Sprague-Dawley rat at 10 mg/kg, po by LC/MS/MS analysis; type: ADME, organism-based; parameters: time < 24 hr, dose 10 mg/kg, route oral; settings: plasma; summary of the method: as §1
[20] = Tmax in Sprague-Dawley rat at 1 mg/kg, po by LC/MS/MS analysis; type: ADME, organism-based; parameters: dose 1 mg/kg, route oral; settings: in vivo; summary of the method: as §1
[21] = Half life in Sprague-Dawley rat at 10 mg/kg, po by LC/MS/MS analysis; type: ADME, organism-based; parameters: dose 10 mg/kg, route oral; settings: in vivo; summary of the method: as §1
[22] = AUC (0 to 24 hrs) in Sprague-Dawley rat at 1 mg/kg, po by LC/MS/MS analysis; type: ADME, organism-based; parameters: time < 24 hr, dose 1 mg/kg, route oral; settings: plasma; summary of the method: as §1
[23] = AUC (0 to 24 hrs) in Sprague-Dawley rat at 3 mg/kg, po by LC/MS/MS analysis; type: ADME, organism-based; parameters: time < 24 hr, dose 3 mg/kg, route oral; settings: plasma; summary of the method: as §1
[24] = Half life in Sprague-Dawley rat at 1 mg/kg, po by LC/MS/MS analysis; type: ADME, organism-based; parameters: dose 1 mg/kg, route oral; settings: in vivo; summary of the method: as §1
[25] = Cmax in Sprague-Dawley rat at 10 mg/kg, po up to 24 hrs by LC/MS/MS analysis; type: ADME, organism-based; parameters: dose 10 mg/kg, route oral; settings: in vivo; summary of the method: as §1
[26] = Tmax in Sprague-Dawley rat at 10 mg/kg, po by LC/MS/MS analysis; type: ADME, organism-based; parameters: dose 10 mg/kg, route oral; settings: in vivo; summary of the method: as §1
[27] = Cmax in Sprague-Dawley rat at 3 mg/kg, po up to 24 hrs by LC/MS/MS analysis; type: ADME, organism-based; parameters: dose 3 mg/kg, route oral; settings: in vivo; summary of the method: as §1
[28] = Oral bioavailability in Sprague-Dawley rat at 3 mg/kg up to 24 hrs by LC/MS/MS analysis; type: ADME, organism-based; settings: in vivo; summary of the method: as §1
Rattus norvegicus [29] = assay: Neurotoxicity in Sprague-Dawley rat assessed as impairment of motor coordination at 30 mg/kg, po administered 2 hrs prior to test by rotarod test; type: toxicity, organism-based; parameters: dose 30 mg/kg, route oral; settings: in vivo; summary of the method: as §2
[30] = Cmax in Sprague-Dawley rat at 1 mg/kg, po up to 24 hrs by LC/MS/MS analysis; type: ADME, organism-based; parameters: dose 1 mg/kg, route oral; settings: in vivo; summary of the method: as §1

- EC50 [1]: 166 nM
- EC50 [2]: > 25000 nM
- EC50 [3]: 9280 nM
- EC50 [4]: 28.6 nM
Structure (SMILES): C[C@H]1C[C@@](N)(C(=O)O)[C@@H]2[C@@H](C(=O)O)[C@@H]21

- EC50 [1]: 0.11 nM
- EC50 [2]: 6530 nM
- %max [5]: 100%
- EC50 [4]: 0.16 nM
- EC50 [6]: 1380 nM
Structure (SMILES): N[C@@]1(C(=O)O)CC(=O)[C@H]2[C@H](C(=O)O)[C@H]21

- EC50 [2]: > 25000 nM
- IC50 [7]: 7020 nM
- EC50 [3]: 1270 nM
- IC50 [8]: 895 nM
Structure (SMILES): N[C@@]1(C(=O)O)C[C@@H](Sc2ccccc2)[C@H]2[C@H](C(=O)O)[C@H]21

- EC50 [1]: 27.1 nM
- EC50 [2]: > 25000 nM
- EC50 [3]: 3360 nM
Structure (SMILES): N[C@@]1(C(=O)O)CC[C@H]2[C@H](C(=O)O)[C@H]21

- EC50 [2]: > 25000 nM
- EC50 [4]: 7.5 nM
- EC50 [6]: 3040 nM
Structure (SMILES): N[C@@]1(C(=O)O)C[C@H](O)[C@H]2[C@H](C(=O)O)[C@H]21

- EC50 [1]: 12.3 nM
- EC50 [2]: 12400 nM
- EC50 [3]: 780 nM
- EC50 [4]: 8.2 nM
Structure (SMILES): [N-]=[N+]=N[C@@H]1C[C@@](N)(C(=O)O)[C@@H]2[C@@H](C(=O)O)[C@@H]21

- Vd [9]: 1.25 L/kg
- EC50 [1]: 0.24 nM
- half-life [10]: 7.3 h
- Tmax [12]: 0 h
- AUC(0-t) at 24 h [13]: 16.7 µM·h
- C0 [14]: 36.7 µM
- Tmax [15]: 1.8 h
- EC50 [2]: 11500 nM
- clearance [17]: 14.8 mL/min/kg
- half-life [18]: 3.5 h
- AUC(0-t) at 24 h [19]: 23.6 µM·h
- Tmax [20]: 2.5 h
- half-life [21]: 5.9 h
- AUC(0-t) at 24 h [22]: 2.79 µM·h
- AUC(0-t) at 24 h [23]: 10.7 µM·h
- EC50 [3]: 1410 nM
- half-life [24]: 2.7 h
- Cmax [25]: 7.94 µM
- Tmax [26]: 2 h
- Cmax [27]: 3.94 µM
- EC50 [4]: 0.56 nM
- bioavailability [28]: 64.4%
- Cmax [30]: 0.713 µM
Structure (SMILES): N[C@@]1(C(=O)O)C[C@@H](F)[C@H]2[C@H](C(=O)O)[C@H]21
- Activity (Rattus norvegicus [11]): Dose-dependent effect
- ED50 (Rattus norvegicus [11]): 2.08 mg/kg
- Activity (Rattus norvegicus [16]): Non-toxic
- Activity (Rattus norvegicus [29]): Toxic

- EC50 [2]: > 25000 nM
- EC50 [3]: 4370 nM
- EC50 [4]: 7.6 nM
Structure (SMILES): N[C@@]1(C(=O)O)C[C@@H](O)[C@H]2[C@H](C(=O)O)[C@H]21

- EC50 [1]: 24.9 nM
- EC50 [2]: > 25000 nM
- EC50 [3]: 9370 nM
- EC50 [4]: 21.2 nM
Structure (SMILES): N[C@H]1C[C@@](N)(C(=O)O)[C@@H]2[C@@H](C(=O)O)[C@@H]21

- EC50 [1]: 23.5 nM
- EC50 [2]: 12000 nM
- %max [5]: 100%
- EC50 [4]: 12.2 nM
- EC50 [6]: 1890 nM
Structure (SMILES): [N-]=[N+]=N[C@H]1C[C@@](N)(C(=O)O)[C@@H]2[C@@H](C(=O)O)[C@@H]21

- EC50 [2]: > 25000 nM
- EC50 [3]: 3250 nM
- IC50 [8]: 3370 nM
- EC50 [4]: 1170 nM
Structure (SMILES): N[C@@]1(C(=O)O)C[C@H](Sc2ccccc2)[C@H]2[C@H](C(=O)O)[C@H]21

- EC50 [1]: 193 nM
- EC50 [2]: 4300 nM
- EC50 [3]: 709 nM
- EC50 [4]: 257 nM
Structure (SMILES): CC(=O)N[C@H]1C[C@@](N)(C(=O)O)[C@@H]2[C@@H](C(=O)O)[C@@H]21

- EC50 [1]: 57.1 nM
- EC50 [2]: > 25000 nM
- EC50 [3]: 11800 nM
- EC50 [4]: 47.9 nM
Structure (SMILES): N[C@@H]1C[C@@](N)(C(=O)O)[C@@H]2[C@@H](C(=O)O)[C@@H]21

- EC50 [2]: > 25000 nM
- EC50 [3]: 7540 nM
- IC50 [8]: 3420 nM
- EC50 [4]: 63.6 nM
Structure (SMILES): C[C@@H]1C[C@@](N)(C(=O)O)[C@@H]2[C@@H](C(=O)O)[C@@H]21

- EC50 [2]: > 25000 nM
- IC50 [7]: 4990 nM
- EC50 [3]: 6690 nM
- IC50 [8]: 3390 nM
Structure (SMILES): CC(=O)N[C@@H]1C[C@@](N)(C(=O)O)[C@@H]2[C@@H](C(=O)O)[C@@H]21

- EC50 [1]: 15.5 nM
- EC50 [2]: 1590 nM
- %max [5]: 100%
- EC50 [4]: 1.3 nM
- EC50 [6]: 267 nM
Structure (SMILES): C=C1C[C@@](N)(C(=O)O)[C@H]2[C@@H]1[C@@H]2C(=O)O
